Results pooled from the literature.
Compare with care: the assays were run in different laboratories.
Target: Fibroblast growth factor receptor 2 (FGFR2, Homo sapiens, UniProt P21802)

| Structure (SMILES) | assay | setting | quantity | value |
| --- | --- | --- | --- | --- |
| Cn1cncc1[C@](O)(COc1ccc(C#N)cc1-c1ccc(OC(F)(F)F)cc1)c1ccc(C#N)cc1 | cell-free assay, competition with immobilised ligand | 1 µM | remaining binding | 86% |
| C#Cc1n[nH]c2c(-c3cn([C@@H](C)c4ccccc4)c(=O)[nH]c3=O)cc(F)cc12 | enzyme activity, inhibitor | 0.1 µM | inhibition | 1.6% |
| O=c1[nH]c2ccccc2n1C1CCN(Cc2ccc(-c3[nH]c4cc5ncnc5cc4nc3-c3ccccc3)cc2)CC1 | cell-free assay | 0.5 µM | remaining signal | 94.2% |
| Nc1ncc(-c2nc(N3CCOCC3)nc(N3CCOCC3)n2)c(C(F)F)n1 | cell-free assay, competition with immobilised ligand | 10 µM | remaining binding | 90% |
| COc1ncccc1-c1cnn2ccc(N3CCN(C(=O)OC(C)C)CC3)nc12 | binding, competition with immobilised ligand | 1 µM | remaining binding | 82% |
| Cc1nn(C)cc1-c1nc2c(N3CCN(Cc4ccc(Cl)cc4)CC3)c(Cl)cnc2[nH]1 | binding, competition with immobilised ligand | 1 µM | remaining binding | 45% |
| N#CC1(c2ccccn2)CCN(Cc2cc(C(=O)O)c(=O)n3ccccc23)CC1 | cell-free assay, competition with immobilised ligand | 1 µM | remaining binding | 100% |
| Cn1cc(-c2cccc(N3CCc4c(sc5c4CC(C)(C)C5)C3=O)c2CO)cc(Nc2ccncn2)c1=O | enzyme activity, inhibitor | 1 µM | inhibition | 14% |
| C#Cc1n[nH]c2c(-c3cn([C@@H](C)c4ccccn4)c(=O)[nH]c3=O)cc(F)cc12 | enzyme activity, inhibitor | 0.1 µM | inhibition | 4.2% |
| Cn1cc(-c2cc(F)cc(N3CCn4c(cc5c4CCCC5)C3=O)c2CO)cc(Nc2ccc(N3CCN(C4COC4)CC3)cn2)c1=O | enzyme activity, inhibitor | 0.1 µM | inhibition | 15% |
| COCc1c(-c2cc3cc(C)cc(OC)c3s2)c2c(N)ncnn2c1CN1CCNC(=O)C1 | cell-free assay, competition with immobilised ligand | 1 µM | inhibition | 99.8% |
| CC(C)(C)c1cc(C=C(C#N)C#N)cc(Br)c1O | enzyme activity, inhibitor | 0.5 µM | remaining activity | 96.4% |
